# Data: PubChem BioAssay AID686939 (The Scripps Research Institute Molecular Screening Center, 2013)
# Out of some 3,500 compounds screened, about 1,400 (40%) were called active. The set was probably picked from earlier hits. A selection follows. Values without a mark were called inactive.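 Rule for the calls: active = activation above the solvent-only control well mean plus 3 SD, averaged across control plates (cut at about 5.2% in these data); inactive = the rest.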
# Assay: nonselective transcriptional activators, VP16 reporter – cell-based, pG5luc, luminescence, high throughput, counter-screen for SMARCA2 (BRM) activator project (AID 686939)
# Settings: HEK293 GAL4-VP16 pG5luc reporter, luciferase luminescence; at 9.1 µM; stronger effect = higher value; scaled: DMSO wells 0%, SAHA wells 100%
# How it was run: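 System: 293 cells carrying GAL4-VP16 plus UAS-luciferase reporter. Quantity: 2,500 transfected 293 cells per well. Incubation: 24 h exposure, 37 °C, 5% CO2, One-Glo 15 min RT. Technique: luciferase luminescence after One-Glo reagent addition. Benchmarks: DMSO and SAHA.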
row,SMILES,activation
1,Cc1ccc(-c2nc3ccc(Cl)cn3c2Cc2ccccc2)cc1,5.49% (active)
2,O=C(Nc1cccc([N+](=O)[O-])c1)c1ccc2c(c1)OCO2,8.02% (active)
3,COc1ccc(-c2cc(-c3ccc(N)cc3)nc(N)c2C#N)cc1OC,3.72%
4,Fc1ccc(CNc2nc3ccccc3n3nnnc23)cc1,2.47%
5,O=C(CCCCCn1c(=S)[nH]c2ccsc2c1=O)NC1CCCCC1,-0.19%
6,Cc1ccc(C(=O)NNC(=O)c2cccs2)cc1,6.36% (active)
7,CCCOc1ccc(-c2nc(N)n[nH]2)cc1,6.36% (active)
8,CC(C)(C)c1ccc(NC(=O)NCc2ccco2)cc1,0.6%
9,CN(C)C(=S)N=c1ssc(=S)n1Cc1ccco1,11.9% (active)
10,CCc1ccc(NC2Nc3cc(C)nn3S2)cc1 (stereo not drawn),6.27% (active)
11,Oc1cccc2ccc(/C=C/c3ccc(Br)s3)nc12,8.85% (active)
12,CCCCn1nnnc1C(c1cc2ccccc2o1)N(C)Cc1ccc(Cl)c(Cl)c1 (stereo not drawn),1.67%
13,CC(=O)c1cccc(-c2cnc3c(NC=O)cc(-c4ccc(N5CCN(C)CC5)cc4)cn23)c1,2.83%
14,COc1cccc(C(=O)Nc2nc3ccc(S(C)(=O)=O)cc3s2)c1,5.21% (active)
15,Cc1ccc(S(=O)(=O)NC(C)C(=O)NCc2ccc(Cl)cc2)cc1 (stereo not drawn),-0.12%
16,Cc1ccc(N/C=C/C(=O)c2ccccc2)cc1C,6.49% (active)
17,COc1cccc(C(=O)Nc2cc3c(cc2Br)OCCCO3)c1,9.44% (active)
18,O=C(Nc1ccc2nccnc2c1)c1ccco1,6.58% (active)
19,CC(=O)Nc1ccc(Nc2c3ccccc3nc3ccccc23)cc1,1.5%
20,CCOC(=O)c1sc2nc(CSc3ccccc3)[nH]c(=O)c2c1C,0.23%
21,CCOc1cccc2c1OC1(CCCCC1)N1N=C(c3cccnc3)CC21 (stereo not drawn),0.45%
22,Cc1cc(C)nc(Nc2n[nH]c(-c3ccccc3N)n2)n1,12.3% (active)
23,Cn1sc(=O)c2cc(S(=O)(=O)NC3CC3)ccc21,1.24%

row,SMILES,activation
1,Cn1c(-c2ccc(F)cc2)cc2onc(-c3ccccc3Cl)c2c1=O,9.37% (active)
2,O=C(NCc1ccccn1)c1cnc2sccn2c1=O,2.95%
3,Cc1cc(-n2cnc(-c3cn(C)nc3C)n2)no1,2.79%
4,Cc1cc(-c2n[nH]c(=S)n2/N=C/C(Br)=C/c2ccccc2)n[nH]1,4.37%
5,CC1(C)CC(=O)C=C(NCCCNC2CCCCC2)C1,-0.02%
6,FC(F)(F)c1cccc(-c2nc3ccccc3n2C(c2ccccc2)c2nc3ccccc3[nH]2)c1 (stereo not drawn),4.89%
7,O=C(NC1CCCC1)C(=O)c1c[nH]c2ccccc12,6.44% (active)
8,COc1ccc(C(=O)NC2=NCCS2)c(OC)c1,12.2% (active)
9,COc1ccc(OCCCC(=O)NCCc2ccccc2)cc1,1.27%
10,COCC1CCN(C(=O)C2CCC(=O)N(Cc3cccc(C(F)(F)F)c3)C2)CC1 (stereo not drawn),1.34%
11,Cc1c(NC(=O)CSc2cccc3cccnc23)c(=O)n(-c2ccccc2)n1C,-2.03%
12,O=C(Nc1ccc2c(c1)CCC2)c1ccc(Br)s1,5.57% (active)
13,CCOC(=O)Nc1ccc(NC(=O)OCC)cc1,2.67%
14,Cc1ccccc1C1=N/C(=C/c2cccnc2)C(=O)O1,0.55%
15,COc1ccccc1OCC(=O)O/N=C(\N)c1ccccn1,4.97%
16,O=C1/C(=C\c2ccc([N+](=O)[O-])cc2)CS(=O)(=O)C/C1=C/c1ccc([N+](=O)[O-])cc1,-4.02%
17,Cc1cc(O)c(NC(=O)c2ccc(C)c([N+](=O)[O-])c2)cc1C,7.82% (active)
18,CN(C)C(CNC(=O)c1ccc(OCc2cn3ccccc3n2)cc1)c1ccco1 (stereo not drawn),3.42%
19,Cc1nc(-c2nnc(SCC(=O)Nc3cc(C(F)(F)F)cc(C(F)(F)F)c3)n2C)cs1,-1.04%
20,CCOc1cc(NC(=S)NCCCOC)c(OCC)cc1NC(=O)c1ccco1,-0.82%
21,COc1ccc2ccccc2c1CNCc1ccccn1,4.06%
22,CCNC(=S)N1CCN(c2ncccn2)CC1,-0.27%
23,O=C(NCC1CCCO1)c1cc2c(s1)CCCC2 (stereo not drawn),10.9% (active)

row,SMILES,activation
1,COC(=O)C1C(=O)c2c([nH]c(C(=O)OCCSC)c2C)CC1C (stereo not drawn),11.8% (active)
2,CC(C)c1ccc(NC(=S)NC2CC3C=CC2C3)cc1 (stereo not drawn),8.15% (active)
3,CC(=O)c1sc(NC(=O)c2ccc(C)cc2)nc1C,8.83% (active)
4,O=C(Nc1nnc(CCc2ccccc2)s1)C1CCCO1 (stereo not drawn),0.86%
5,CN(C)CCNC(=O)c1cccc(-c2cnc3c(NC=O)cc(-c4cccc(C(F)(F)F)c4)cn23)c1,1.42%
6,COc1ccc(C(CNC(=O)c2ccc(S(=O)(=O)Nc3ccccc3F)cc2)N(C)C)cc1 (stereo not drawn),-0.57%
7,O=[N+]([O-])c1ccc2c(c1)Nc1nc3ccccc3nc1N2,10.8% (active)
8,Cc1ccc(NC(=O)C(=O)NCc2ccco2)c(C)c1,5.75% (active)
9,COc1ccc(-c2cc3ncccc3cn2)cc1,9.76% (active)
10,Cc1ccc(NC(=O)c2cc3ccccc3o2)cc1,4.91%
11,C1=C(CCNc2ncnc3c2cnn3-c2ccccc2)CCCC1,14.9% (active)
12,COc1ccc(C(=O)N/N=c2\oc3ccccc3cc2C(N)=O)cc1,2.08%
13,CCc1ccc[n+](-c2nc([O-])sc2C=O)c1,0.22%
14,c1ccc2cc3c(NCCN4CCOCC4)ccnc3cc2c1,0.84%
15,O=C(Nc1cccc([N+](=O)[O-])c1)N1CCc2ccccc2C1,4.55%
16,Cc1ccc(C(=O)CSc2ccccc2C(=O)O)cc1,6.75% (active)
17,O=C(Nc1ccc(NC(=O)c2cccs2)cn1)c1ccco1,11.6% (active)
18,CCc1c(C)c2ccc(OC3CCCCC3=O)cc2oc1=O (stereo not drawn),2.57%
19,CC(=O)Nc1cc(-c2ccc(N3CCN(C)CC3)cc2)cn2c(-c3ccc(F)cc3)cnc12,1.59%
20,Cc1ccc(-n2c(SCC(=O)N3CCC(C(=O)O)CC3)nc3ccccc3c2=O)cc1C,4.53%
21,Cc1cc(=O)[nH]c(N/N=C/c2ccc3c(c2)OCCO3)n1,3.2%
22,Cc1ccc(NC(=O)c2cnc(SCC(=O)NCC3CCCO3)n(C)c2=O)cc1 (stereo not drawn),3.55%
